How the values were obtained:
Salmonella typhimurium [1] = experiment: compound was tested for mutagenicity against Salmonella tester strain TA 1535 with hamster S9 mix (3 mg/plate) in cells at dose of 500 ug
[2] = Concentration in nmol/plate to induce 50 revertants/plate.; format: ADME
Procedure, shortened: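 Ames plate incorporation, S. typhimurium TA 1535, Aroclor-induced male hamster liver S9; duplicate plates, 10-point range 1–1000 µg/plate; 37 °C, 48 h; revertants counted by hand tally. Potency index: concentration (nmol/plate) inducing 50 revertants/plate, taken from linear portion of dose–response curve.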

Salmonella typhimurium [3] = experiment: Mutagenicity against Salmonella tester strain TA 1535 without hamster S9 mix (3 mg/plate) in cells.; format: functional, Salmonella enterica subsp. enterica serovar Typhimurium
Salmonella typhimurium [4] = experiment: compound was tested for mutagenicity against Salmonella tester strain TA 1535 with out hamster S9 mix (3 mg/plate) in cells at dose of 500 ug
Cricetinae gen. sp. = experiment: (§1) compound was tested for mutagenicity against Salmonella tester strain TA 1535 with out hamster S9 mix (3 mg/plate) in cells at dose of 50 ug; format: functional
Procedure, shortened: (§2)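 Plate incorporation assay in S. typhimurium TA 1535 without S9 activation. Compound in Me2SO, 1–1000 µg/plate, duplicate plates, mean revertants/plate; incubated 37 °C for 48 h, colonies hand-counted. Positive if two consecutive doses gave revertants more than twice the concurrent control mean.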

Salmonella typhimurium [5] = experiment: compound was tested for mutagenicity against Salmonella tester strain TA 1535 with out hamster S9 mix (3 mg/plate) in cells at dose of 500 ug; format: functional, Salmonella enterica subsp. enterica serovar Typhimurium
Procedure, shortened: as §2

Salmonella typhimurium [6] = experiment: compound was tested for mutagenicity against Salmonella tester strain TA 1535 with hamster S9 mix (3 mg/plate) in cells at dose of 100 ug; format: functional, Salmonella enterica subsp. enterica serovar Typhimurium
Procedure, shortened: as §2, with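 “with Aroclor-induced male hamster liver” for “without”, “(3 mg/plate).” for “activation.”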

Salmonella typhimurium [7] = experiment: compound was tested for mutagenicity against Salmonella tester strain TA 1535 with hamster S9 mix (3 mg/plate) in cells at dose of 50 ug; format: functional, Salmonella enterica subsp. enterica serovar Typhimurium
Procedure, shortened: as §2, with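 “with Aroclor-induced male hamster liver” for “without”, “(3 mg/plate).” for “activation.”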

Salmonella typhimurium [8] = experiment: compound was tested for mutagenicity against Salmonella tester strain TA 1535 with hamster S9 mix (3 mg/plate) in cells at dose of 250 ug; format: functional, Salmonella enterica subsp. enterica serovar Typhimurium
Procedure, shortened: as §2, with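 “with Aroclor-induced male hamster liver” for “without”, “(3 mg/plate).” for “activation.”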

Salmonella typhimurium [9] = experiment: compound was tested for mutagenicity against Salmonella tester strain TA 1535 with out hamster S9 mix (3 mg/plate) in cells at dose of 1000 ug; format: functional, Salmonella enterica subsp. enterica serovar Typhimurium
Procedure, shortened: as §2

Salmonella typhimurium [10] = experiment: compound was tested for mutagenicity against Salmonella tester strain TA 1535 with hamster S9 mix (3 mg/plate) in cells.; format: functional, Salmonella enterica subsp. enterica serovar Typhimurium
Procedure, shortened: as §2, with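 “with Aroclor-induced male hamster liver” for “without”, “(3 mg/plate).” for “activation.”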

Salmonella typhimurium [11] = experiment: compound was tested for mutagenicity against Salmonella tester strain TA 1535 with hamster S9 mix (3 mg/plate) in cells at dose of 2.5 ug; format: functional, Salmonella enterica subsp. enterica serovar Typhimurium
Procedure, shortened: as §2, with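 “with Aroclor-induced male hamster liver” for “without”, “(3 mg/plate).” for “activation.”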

Salmonella typhimurium [12] = experiment: compound was tested for mutagenicity against Salmonella tester strain TA 1535 with hamster S9 mix (3 mg/plate) in cells at dose of 25 ug; format: functional, Salmonella enterica subsp. enterica serovar Typhimurium
Procedure, shortened: as §2, with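 “with Aroclor-induced male hamster liver” for “without”, “(3 mg/plate).” for “activation.”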

Salmonella typhimurium [13] = experiment: compound was tested for mutagenicity against Salmonella tester strain TA 1535 with out hamster S9 mix (3 mg/plate) in cells at dose of 100 ug; format: functional, Salmonella enterica subsp. enterica serovar Typhimurium
Procedure, shortened: as §2

Salmonella typhimurium [14] = experiment: compound was tested for mutagenicity against Salmonella tester strain TA 1535 with out hamster S9 mix (3 mg/plate) in cells.; format: functional, Salmonella enterica subsp. enterica serovar Typhimurium
Procedure, shortened: as §2

Salmonella typhimurium [15] = experiment: compound was tested for mutagenicity against Salmonella tester strain TA 1535 with hamster S9 mix (3 mg/plate) in cells at dose of 1 ug; format: functional, Salmonella enterica subsp. enterica serovar Typhimurium
Procedure, shortened: as §2, with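 “with Aroclor-induced male hamster liver” for “without”, “(3 mg/plate).” for “activation.”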

Salmonella typhimurium [16] = experiment: compound was tested for mutagenicity against Salmonella tester strain TA 1535 with out hamster S9 mix (3 mg/plate) in cells at dose of 250 ug; format: functional, Salmonella enterica subsp. enterica serovar Typhimurium
Procedure, shortened: as §2

Salmonella typhimurium [17] = experiment: compound was tested for mutagenicity against Salmonella tester strain TA 1535 with hamster S9 mix (3 mg/plate) in cells at dose of 5 ug; format: functional, Salmonella enterica subsp. enterica serovar Typhimurium
Procedure, shortened: as §2, with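 “with Aroclor-induced male hamster liver” for “without”, “(3 mg/plate).” for “activation.”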

Salmonella typhimurium [18] = experiment: compound was tested for mutagenicity against Salmonella tester strain TA 1535 with hamster S9 mix (3 mg/plate) in cells at dose of 500 ug; format: functional, Salmonella enterica subsp. enterica serovar Typhimurium
Procedure, shortened: as §2, with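 “with Aroclor-induced male hamster liver” for “without”, “(3 mg/plate).” for “activation.”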

Salmonella typhimurium [19] = experiment: compound was tested for mutagenicity against Salmonella tester strain TA 1535 with out hamster S9 mix (3 mg/plate) in cells at dose of 1 ug; format: functional, Salmonella enterica subsp. enterica serovar Typhimurium
Procedure, shortened: as §2

Salmonella typhimurium [20] = experiment: compound was tested for mutagenicity against Salmonella tester strain TA 1535 with hamster S9 mix (3 mg/plate) in cells at dose of 1000 ug; format: functional, Salmonella enterica subsp. enterica serovar Typhimurium
Procedure, shortened: as §2, with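 “with Aroclor-induced male hamster liver” for “without”, “(3 mg/plate).” for “activation.”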

Salmonella typhimurium [21] = experiment: compound was tested for mutagenicity against Salmonella tester strain TA 1535 with hamster S9 mix (3 mg/plate) in cells at dose of 10 ug; format: functional, Salmonella enterica subsp. enterica serovar Typhimurium
Procedure, shortened: as §2, with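 “with Aroclor-induced male hamster liver” for “without”, “(3 mg/plate).” for “activation.”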

Salmonella typhimurium [22] = experiment: compound was tested for mutagenicity against Salmonella tester strain TA 1535 with out hamster S9 mix (3 mg/plate) in cells at dose of 10 ug; format: functional, Salmonella enterica subsp. enterica serovar Typhimurium
Procedure, shortened: as §2

Salmonella typhimurium [23] = experiment: compound was tested for mutagenicity against Salmonella tester strain TA 1535 with out hamster S9 mix (3 mg/plate) in cells at dose of 5 ug; format: functional, Salmonella enterica subsp. enterica serovar Typhimurium
Procedure, shortened: as §2

Salmonella typhimurium [24] = experiment: compound was tested for mutagenicity against Salmonella tester strain TA 1535 with out hamster S9 mix (3 mg/plate) in cells at dose of 25 ug; format: functional, Salmonella enterica subsp. enterica serovar Typhimurium
Procedure, shortened: as §2

Salmonella typhimurium [25] = experiment: compound was tested for mutagenicity against Salmonella tester strain TA 1535 with hamster S9 mix (3 mg/plate) in cells. Activity expressed as no. of cells; format: functional, Salmonella enterica subsp. enterica serovar Typhimurium
Procedure, shortened: as §2, with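 “with Aroclor-induced male hamster liver” for “without”, “(3 mg/plate).” for “activation.”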

Salmonella typhimurium [26] = experiment: as §1; format: functional, Salmonella enterica subsp. enterica serovar Typhimurium
Procedure, shortened: as §2

Salmonella typhimurium [27] = experiment: compound was tested for mutagenicity against Salmonella tester strain TA 1535 with out hamster S9 mix (3 mg/plate) in cells at dose of 2.5 ug; format: functional, Salmonella enterica subsp. enterica serovar Typhimurium
Procedure, shortened: as §2

## CN(Cc1ccc(C#N)cc1)N=O
Salmonella typhimurium [1]
  No. of revertants per plate: 180
[2]
  Log 1/C: -2.78
Salmonella typhimurium [3]
  Activity: 15
Salmonella typhimurium [4]
  No. of revertants per plate: 12

## CN(Cc1ccc([N+](=O)[O-])cc1)N=O
Salmonella typhimurium [1]
  No. of revertants per plate: 176
[2]
  Log 1/C: -2.202
Salmonella typhimurium [3]
  Activity: 19
Salmonella typhimurium [4]
  No. of revertants per plate: 23

## CN(Cc1ccc(C(=O)O)cc1)N=O
Salmonella typhimurium [1]
  No. of revertants per plate: 15
Salmonella typhimurium [3]
  Activity: 13
Salmonella typhimurium [4]
  No. of revertants per plate: 21

## CN(Cc1ccccc1)N=O
Cricetinae gen. sp.
  No. of revertants per plate: 14
Salmonella typhimurium [1]
  No. of revertants per plate: 60
[2]
  Log 1/C: -3.416
Salmonella typhimurium [3]
  Activity: 19
Salmonella typhimurium [4]
  No. of revertants per plate: 17

## COc1ccc(CN(C)N=O)cc1
Salmonella typhimurium [1]
  No. of revertants per plate: 24
Salmonella typhimurium [3]
  Activity: 12
Salmonella typhimurium [4]
  No. of revertants per plate: 15

## CN(Cc1ccc(F)cc1)N=O
Salmonella typhimurium [5]
  No. of revertants per plate: 19
Salmonella typhimurium [6]
  No. of revertants per plate: 71
Salmonella typhimurium [7]
  No. of revertants per plate: 39
Salmonella typhimurium [8]
  No. of revertants per plate: 71
Salmonella typhimurium [9]
  No. of revertants per plate: 15
Salmonella typhimurium [10]
  Activity: 24
Salmonella typhimurium [11]
  No. of revertants per plate: 15
Salmonella typhimurium [12]
  No. of revertants per plate: 27
Salmonella typhimurium [13]
  No. of revertants per plate: 22
Salmonella typhimurium [14]
  Activity: 8
Salmonella typhimurium [15]
  No. of revertants per plate: 15
Salmonella typhimurium [16]
  No. of revertants per plate: 11
Salmonella typhimurium [17]
  No. of revertants per plate: 21
Salmonella typhimurium [18]
  No. of revertants per plate: 94
Salmonella typhimurium [19]
  No. of revertants per plate: 18
[2]
  Log 1/C: -2.969
Salmonella typhimurium [3]
  Activity: 15
Salmonella typhimurium [20]
  No. of revertants per plate: 126
Salmonella typhimurium [21]
  No. of revertants per plate: 22
Salmonella typhimurium [22]
  No. of revertants per plate: 17
Salmonella typhimurium [23]
  No. of revertants per plate: 21
Salmonella typhimurium [24]
  No. of revertants per plate: 20
Salmonella typhimurium [25]
  Activity: 19
Salmonella typhimurium [26]
  No. of revertants per plate: 16
Salmonella typhimurium [27]
  No. of revertants per plate: 8

## CN(Cc1ccc(Cl)cc1)N=O
Salmonella typhimurium [5]
  No. of revertants per plate: 24
Salmonella typhimurium [6]
  No. of revertants per plate: 136
Salmonella typhimurium [7]
  No. of revertants per plate: 77
Salmonella typhimurium [8]
  No. of revertants per plate: 221
Salmonella typhimurium [9]
  No. of revertants per plate: 17
Salmonella typhimurium [10]
  Activity: 22
Salmonella typhimurium [11]
  No. of revertants per plate: 19
Salmonella typhimurium [12]
  No. of revertants per plate: 42
Salmonella typhimurium [13]
  No. of revertants per plate: 19
Salmonella typhimurium [14]
  Activity: 19
Salmonella typhimurium [15]
  No. of revertants per plate: 18
Salmonella typhimurium [16]
  No. of revertants per plate: 19
Salmonella typhimurium [17]
  No. of revertants per plate: 21
Salmonella typhimurium [18]
  No. of revertants per plate: 166
Salmonella typhimurium [19]
  No. of revertants per plate: 17
[2]
  Log 1/C: -1.933
Salmonella typhimurium [3]
  Activity: 22
Salmonella typhimurium [20]
  No. of revertants per plate: 192
Salmonella typhimurium [21]
  No. of revertants per plate: 24
Salmonella typhimurium [22]
  No. of revertants per plate: 18
Salmonella typhimurium [23]
  No. of revertants per plate: 14
Salmonella typhimurium [24]
  No. of revertants per plate: 21
Salmonella typhimurium [25]
  Activity: 23
Salmonella typhimurium [26]
  No. of revertants per plate: 19
Salmonella typhimurium [27]
  No. of revertants per plate: 16

## CN(Cc1cccc(C#N)c1)N=O
Salmonella typhimurium [1]
  No. of revertants per plate: 185
[2]
  Log 1/C: -2.139
Salmonella typhimurium [3]
  Activity: 14
Salmonella typhimurium [4]
  No. of revertants per plate: 3053

— ChEMBL document CHEMBL1123208, “Quantitative structure-activity relationship of the mutagenicity of substituted N-nitroso-N-benzylmethylamines: possible implications for carcinogenicity” (J Med Chem, 1986)
